Results collected from several papers.
Protocols differ between the studies behind these lines.
Target: Cyclin-dependent kinase 7 (CDK7, Homo sapiens, UniProt P50613)

COc1cnc(Nc2cccc(S(N)(=O)=O)c2)nc1N1CCN(c2ccccc2)CC1 — remaining binding (binding, competition with immobilised ligand; 1 µM): 84%
O=C(O)c1cc(-c2ccc(C3CCNCC3)cc2)c2ccc(-c3ccc(C(F)(F)F)cc3)cc2c1 — remaining binding (cell-free assay, competition with immobilised ligand; 1 µM): 82%
C[C@H]1CCN(c2nccc(-c3cnn4ncccc34)n2)C1 — remaining binding (binding; 1 µM): 27%
C[C@@H]1CN(c2ccc3ncc(-c4ccc5[nH]nc(C6CC6)c5c4)n3n2)C[C@H](C)O1 — remaining binding (binding, competition with immobilised ligand; 0.5 µM): 23%
COc1ncc2cc3ccccc3nc2c1C#N — remaining binding (cell-free assay, competition with immobilised ligand; 5 µM): 100%
O=C(c1ccc(Nc2nccc(-c3cc4ccccc4s3)n2)cc1)N1CCC(N2CCCC2)CC1 — remaining binding (binding, competition with immobilised ligand; 1 µM): 12%
Cc1cnn2ncc(-c3ccnc(N(C)C)n3)c2c1 — remaining binding (binding; 1 µM): 61%
O=C(O)[C@@H]1[C@@H](Cn2nnc3ccccc3c2=O)CC[C@H]1C(=O)c1ccc(OCCC2CCOCC2)cc1 — remaining binding (cell-free assay, competition with immobilised ligand; 1 µM): 86%
O=C(c1ccc(Nc2ncc(Cl)c(-c3ccc(Cl)s3)n2)cc1)N1CCC(N2CCCC2)CC1 — remaining binding (binding, competition with immobilised ligand; 1 µM): 0.55%
N[C@H]1CCN(c2nccc(-c3cnn4ncccc34)n2)C1 — remaining binding (binding; 1 µM): 59%
CCC(=O)N[C@@H]1CC[C@H](C(=O)N(C)c2ccc(-c3nc4ccccc4o3)cc2)C1 — remaining binding (cell-free assay, competition with immobilised ligand; 1 µM): 85%
COc1cnc(Nc2cccc(S(N)(=O)=O)c2)nc1N1CCN(c2ccccc2)C(=O)C1 — remaining binding (binding, competition with immobilised ligand; 1 µM): 73%
COc1cccc(CNC(=O)c2nc3scc(COCc4ccc(C(=O)O)cc4)c3c(=O)[nH]2)c1 — remaining binding (cell-free assay, competition with immobilised ligand; 1 µM): 80.5%
CC1CCCN1c1nccc(-c2cnn3ncccc23)n1 (centres unmarked) — remaining binding (binding; 1 µM): 100%
O=C(c1ccc(Nc2ncc(Cl)c(-c3cc4ccccc4s3)n2)cc1)N1CCC(N2CCCC2)CC1 — remaining binding (binding, competition with immobilised ligand; 1 µM): 1.5%
Nc1ncc2c(n1)-c1c([nH]c3ccc(C#CC4CC4)cc13)CCCC2 — remaining binding (binding, competition with immobilised ligand; 1 µM): 92%
O=C(NCCCC1CCCCC1)c1ccc(CNC(=O)c2cnn(-c3ccccc3)c2C(F)(F)F)cc1 — remaining binding (cell-free assay, competition with immobilised ligand; 0.1 µM): 100%
O=C(Nc1c[nH]nc1C(=O)NC1CCNCC1)c1cc(F)cc(F)c1 — remaining binding (binding, competition with immobilised ligand; 1 µM): 5.6%
CN(C)c1nccc(-c2cnn3ncccc23)n1 — remaining binding (binding; 1 µM): 82%
CS(=O)(=O)NCC[C@H](NC(=O)c1cncc2c1cnn2-c1ccc(F)cc1)c1ccnc(S(C)(=O)=O)c1 — remaining binding (cell-free assay, competition with immobilised ligand; 1 µM): 100%
CN(CCCC(F)(F)F)c1nccc(-c2cnn3ncccc23)n1 — remaining binding (binding; 1 µM): 87%
COC(=O)Nc1nc2ccc(C(=O)c3ccccc3)cc2[nH]1 — remaining binding (cell-free assay, competition with immobilised ligand; 10 µM): 11%
Cc1c(C(=O)O)cc(-c2ccc(C3CCNCC3)cc2)c2ccc(-c3ccc(C(F)(F)F)cc3)cc12 — remaining binding (binding, competition with immobilised ligand; 1 µM): 97%
